Measurements as given in ChEMBL document CHEMBL3792302, “N-Phenyl indole derivatives as AT1 antagonists with anti-hypertension activities: Design, synthesis and biological evaluation” (Eur J Med Chem, 2016).
Calls of active or inactive are those of the source. The calls are words filed in the database; no cut-off is given here.

Legend:
[1] = (§1) Displacement of [125I]-Sar1,Ile8-angiotensin 2 from AT1 receptor in Sprague-Dawley rat vascular smooth muscle cells after 150 mins by gamma counting analysis
Procedure, shortened: (§2)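 Competition radioligand binding to the AT1 receptor was run on vascular smooth muscle cells with [125I]-AII as the labelled ligand. Affinity is reported as IC50 and Ki, given as ± SEM.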

Rattus norvegicus [2] = organism: Rattus norvegicus; assay: as §1; procedure, shortened: as §2
Rattus norvegicus [3] = assay: Antihypertensive activity in SHR rat assessed as reduction in mean blood pressure at 5 mg/kg, po measured upto 24 hrs post dosing; type: functional, organism-based
Procedure, shortened: (§3)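 Spontaneously hypertensive rats received test agents orally at 5 or 10 mg/kg, with losartan and telmisartan at 10 mg/kg as references. Mean blood pressure was tracked for over 24 h after dosing and compared with a negative control group. Significance versus control was set at p<0.05 and p<0.01.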

Rattus norvegicus [4] = assay: Antihypertensive activity in SHR rat assessed as reduction in mean blood pressure at 10 mg/kg, po measured upto 24 hrs post dosing; type: functional; procedure, shortened: as §3
Mus musculus [5] = assay: Acute toxicity in ICR mouse assessed as obvious untoward reaction at 307.20 to 937, ig administered daily for 2 weeks during compound dosing; type: organism-based; conditions: in vivo, po, 336 h
Procedure, shortened: (§4)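 Mice were given single-compound dose groups of 307.20, 384.00, 480.00, 600.00, 750.00 and 937 mg/kg. Body weight of survivors was checked after 2 weeks. Mortality (%) was scored per dose group, and LD50 with 95% confidence interval was derived from log(dose) versus mortality.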

[6] = Acute toxicity in ICR mouse assessed as mortality at 750 mg/kg, ig administered daily for 2 weeks measured during compound dosing; type: organism-based; conditions: in vivo, po; procedure, shortened: as §4
Rattus norvegicus [7] = assay: Antihypertensive activity in SHR rat assessed as reduction in mean blood pressure at 10 mg/kg, po measured after 6 hrs post dosing; type: functional; procedure, shortened: as §3
[8] = Acute toxicity in ICR mouse assessed as mortality at 937 mg/kg, ig administered daily for 2 weeks measured during compound dosing; type: organism-based; conditions: in vivo, po; procedure, shortened: as §4
Mus musculus [9] = assay: Acute toxicity in ICR mouse assessed as aggressiveness at 307.20 mg/kg, ig administered daily for 2 weeks measured during compound dosing; type: organism-based; conditions: in vivo, po, 307.2 mg/kg, 336 h; procedure, shortened: as §4
[10] = Acute toxicity in ICR mouse assessed as mortality at 307.20 mg/kg, ig administered daily for 2 weeks measured during compound dosing; type: organism-based; conditions: in vivo, po, 307.2 mg/kg; procedure, shortened: as §4
Mus musculus [11] = assay: Acute toxicity in ICR mouse assessed as mobility at 307.20 mg/kg, ig administered daily for 2 weeks measured during compound dosing; type: organism-based; conditions: in vivo, po, 307.2 mg/kg, 336 h; procedure, shortened: as §4
Rattus norvegicus [12] = assay: Antihypertensive activity in po dosed SHR rat assessed as reduction in mean blood pressure measured upto 24 hrs post dosing; type: functional, organism-based
Procedure, shortened: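 In spontaneously hypertensive rats, test compounds were given orally at 5 and 10 mg/kg, with losartan and telmisartan references at 10 mg/kg. Mean blood pressure was followed over time to beyond 24 h post-dose and compared with a negative control group. Significance was set at p<0.05 and p<0.01.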

Mus musculus [13] = assay: Acute toxicity in ICR mouse assessed as skin changes at 307.20 mg/kg, ig administered daily for 2 weeks measured during compound dosing; type: organism-based; conditions: in vivo, po, 307.2 mg/kg, 336 h; procedure, shortened: as §4
Mus musculus [14] = assay: Acute toxicity in ICR mouse assessed as change in body weight at 307.20 to 937 mg/kg, ig administered daily for 2 weeks during compound dosing; type: organism-based; conditions: in vivo, po, 336 h; procedure, shortened: as §4
Mus musculus [15] = assay: Acute toxicity in ICR mouse assessed as skin changes at 384 mg/kg, ig administered daily for 2 weeks measured during compound dosing; type: organism-based; conditions: in vivo, po, 336 h; procedure, shortened: as §4
[16] = Acute toxicity in ICR mouse assessed as mortality at 480 mg/kg, ig administered daily for 2 weeks measured during compound dosing; type: organism-based; conditions: in vivo, po; procedure, shortened: as §4
Mus musculus [17] = assay: Acute toxicity in ICR mouse assessed as respiratory movements at 307.20 mg/kg, ig administered daily for 2 weeks measured during compound dosing; type: organism-based; conditions: in vivo, po, 307.2 mg/kg, 336 h; procedure, shortened: as §4
Mus musculus [18] = assay: Acute toxicity in ICR mouse assessed as hyperthyroidism at 480 to 937 mg/kg, ig administered daily for 2 weeks measured after 6 hrs post last dose; conditions: in vivo, po
Mus musculus [19] = assay: Acute toxicity in ICR mouse assessed as aggressiveness at 384 mg/kg, ig administered daily for 2 weeks measured during compound dosing; type: organism-based; conditions: in vivo, po, 336 h; procedure, shortened: as §4
[20] = Acute toxicity in ICR mouse assessed as mortality at 600 mg/kg, ig administered daily for 2 weeks measured during compound dosing; type: organism-based; conditions: in vivo, po; procedure, shortened: as §4
[21] = Acute toxicity in intragastrically dosed ICR mouse assessed as mortality administered daily for 2 weeks measured during compound dosing; type: organism-based; conditions: in vivo, po; procedure, shortened: as §4
Mus musculus [22] = assay: Acute toxicity in ICR mouse assessed as mobility at 384 mg/kg, ig administered daily for 2 weeks measured during compound dosing; type: organism-based; conditions: in vivo, po, 336 h; procedure, shortened: as §4
Mus musculus [23] = assay: Acute toxicity in ICR mouse assessed as pathological changes in organs and tissues at 307.20 to 937, ig administered daily for 2 weeks measured on fifteenth day; type: organism-based; conditions: in vivo, po, 336 h
Mus musculus [24] = assay: Acute toxicity in ICR mouse assessed as respiratory movements at 384 mg/kg, ig administered daily for 2 weeks measured during compound dosing; type: organism-based; conditions: in vivo, po, 336 h; procedure, shortened: as §4
[25] = Acute toxicity in ICR mouse assessed as mortality at 384 mg/kg, ig administered daily for 2 weeks measured during compound dosing; type: organism-based; conditions: in vivo, po; procedure, shortened: as §4

CCc1nc2c(C)cc(-c3nc4ccccc4n3C)cc2n1Cc1ccc2c(ccn2-c2ccccc2C(=O)O)c1
IC50 [1]: 13.1 nM | Ki [1]: 8.16 nM | Activity (Rattus norvegicus [2]): Dose-dependent effect | Activity (Rattus norvegicus [3]): inactive | Activity (Rattus norvegicus [4]): inactive

CCc1nc2c(C)cc(-c3ccccn3)cc2n1Cc1cccc2c1ccn2-c1ccccc1C(=O)O
IC50 [1]: 3.55 nM | Ki [1]: 2.57 nM | Activity (Rattus norvegicus [2]): Dose-dependent effect | Activity (Rattus norvegicus [3]): Active | Activity (Rattus norvegicus [4]): Active

CCCc1nc2c(C)cc(-c3nc4ccccc4n3C)cc2n1Cc1ccc(-c2ccccc2C(=O)O)cc1 [TELMISARTAN]
IC50 [1]: 3.8 nM | Ki [1]: 2.75 nM | Activity (Rattus norvegicus [2]): Dose-dependent effect | Activity (Rattus norvegicus [4]): Active

Cc1cc(-c2nc3ccccc3n2C)cc2c1nc(C)n2Cc1cccc2c1ccn2-c1ccccc1C(=O)O
IC50 [1]: 7.46 nM | Ki [1]: 4.66 nM | Activity (Rattus norvegicus [2]): Dose-dependent effect | Activity (Rattus norvegicus [3]): inactive | Activity (Rattus norvegicus [4]): inactive

CCCCc1nc2c(C)cc(-c3nc4ccccc4n3C)cc2n1Cc1cccc2c1ccn2-c1ccccc1C(=O)O
IC50 [1]: 2.61 nM | Ki [1]: 1.63 nM | Activity (Rattus norvegicus [2]): Dose-dependent effect | Activity (Rattus norvegicus [3]): inactive | Activity (Rattus norvegicus [4]): inactive

CCCc1nc2c(C)cc(-c3ccccn3)cc2n1Cc1ccc2c(ccn2-c2ccccc2C(=O)O)c1
IC50 [1]: 3.27 nM | Ki [1]: 2.37 nM | Activity (Rattus norvegicus [2]): Dose-dependent effect | Activity (Rattus norvegicus [4]): 43 mmHg

CCCc1nc2c(C)cc(-c3ccccn3)cc2n1Cc1cccc2c1ccn2-c1ccccc1C(=O)O
IC50 [1]: 4.7 nM | Ki [1]: 3.4 nM | Activity (Rattus norvegicus [2]): Dose-dependent effect | Activity (Rattus norvegicus [3]): Active | Activity (Rattus norvegicus [4]): Active

CCCc1nc2c(C)cc(-c3nc4ccccc4n3C)cc2n1Cc1cccc2c1ccn2-c1ccccc1-c1nnn[nH]1
IC50 [1]: 3.39 nM | Ki [1]: 2.12 nM | Activity (Rattus norvegicus [2]): Dose-dependent effect | Activity (Rattus norvegicus [3]): Active | Activity (Rattus norvegicus [4]): Active

CCCCCc1nc2c(C)cc(-c3nc4ccccc4n3C)cc2n1Cc1ccc2c(ccn2-c2ccccc2C(=O)O)c1
IC50 [1]: 0.92 nM | Ki [1]: 0.67 nM | Activity (Rattus norvegicus [2]): Dose-dependent effect | Activity (Rattus norvegicus [4]): 53 mmHg

CCc1nc2c(C)cc(-c3ccccn3)cc2n1Cc1ccc2c(ccn2-c2ccccc2C(=O)O)c1
IC50 [1]: 1.17 nM | Ki [1]: 0.84 nM | Activity (Rattus norvegicus [2]): Dose-dependent effect | Activity (Rattus norvegicus [4]): 42 mmHg

CCCc1nc2c(C)cc(-c3nc4ccccc4n3C)cc2n1Cc1cccc2c1ccn2-c1ccccc1C(=O)O
IC50 [1]: 0.36 nM | Ki [1]: 0.23 nM | Activity (Rattus norvegicus [2]): Dose-dependent effect | Activity (Mus musculus [5]): Non-toxic | mortality at 336 h [6]: 90% | Activity (Rattus norvegicus [7]): 64 mmHg | Activity (Rattus norvegicus [3]): Active | mortality at 336 h [8]: 100% | Activity (Mus musculus [9]): Non-toxic | mortality at 336 h [10]: 0% | Activity (Mus musculus [11]): Non-toxic | Activity (Rattus norvegicus [12]): Dose-dependent effect | Activity (Mus musculus [13]): Non-toxic | Activity (Mus musculus [14]): Non-toxic | Activity (Mus musculus [15]): Non-toxic | Activity (Rattus norvegicus [4]): Active | mortality at 336 h [16]: 50% | Activity (Mus musculus [17]): Non-toxic | Activity (Mus musculus [18]): Toxic | Activity (Mus musculus [19]): Non-toxic | mortality at 336 h [20]: 60% | LD50 at 336 h [21]: 526 mg/kg | Activity (Mus musculus [22]): Non-toxic | Activity (Mus musculus [23]): Non-toxic | Activity (Mus musculus [24]): Non-toxic | mortality at 336 h [25]: 10%

Cc1cc(-c2nc3ccccc3n2C)cc2c1nc(C)n2Cc1ccc2c(ccn2-c2ccccc2C(=O)O)c1
IC50 [1]: 8.25 nM | Ki [1]: 5.13 nM | Activity (Rattus norvegicus [2]): Dose-dependent effect | Activity (Rattus norvegicus [4]): 44 mmHg

CCCc1nc2c(C)cc(-c3nc4ccccc4n3C)cc2n1Cc1ccc2c(ccn2-c2ccccc2C(=O)O)c1
IC50 [1]: 3.76 nM | Ki [1]: 2.35 nM | Activity (Rattus norvegicus [2]): Dose-dependent effect | Activity (Rattus norvegicus [3]): Active | Activity (Rattus norvegicus [4]): Active

CCc1nc2c(C)cc(-c3nc4ccccc4n3C)cc2n1Cc1cccc2c1ccn2-c1ccccc1C(=O)O
IC50 [1]: 1.83 nM | Ki [1]: 1.14 nM | Activity (Rattus norvegicus [2]): Dose-dependent effect | Activity (Rattus norvegicus [3]): Active | Activity (Rattus norvegicus [4]): Active

CCCCc1nc2c(C)cc(-c3ccccn3)cc2n1Cc1cccc2c1ccn2-c1ccccc1C(=O)O
IC50 [1]: 5.63 nM | Ki [1]: 4.08 nM | Activity (Rattus norvegicus [2]): Dose-dependent effect | Activity (Rattus norvegicus [3]): Active | Activity (Rattus norvegicus [4]): Active

CCCCc1nc2c(C)cc(-c3ccccn3)cc2n1Cc1ccc2c(ccn2-c2ccccc2C(=O)O)c1
IC50 [1]: 5.61 nM | Ki [1]: 4.06 nM | Activity (Rattus norvegicus [2]): Dose-dependent effect | Activity (Rattus norvegicus [3]): inactive | Activity (Rattus norvegicus [4]): inactive

CCCCc1nc(Cl)c(CO)n1Cc1ccc(-c2ccccc2-c2nnn[nH]2)cc1 [LOSARTAN]
IC50 [1]: 20.1 nM | Ki [1]: 13.1 nM | Activity (Rattus norvegicus [2]): Dose-dependent effect | Activity (Rattus norvegicus [4]): 43 mmHg

CCCCCc1nc2c(C)cc(-c3nc4ccccc4n3C)cc2n1Cc1cccc2c1ccn2-c1ccccc1C(=O)O
IC50 [1]: 11.3 nM | Ki [1]: 7.06 nM | Activity (Rattus norvegicus [2]): Dose-dependent effect | Activity (Rattus norvegicus [3]): inactive | Activity (Rattus norvegicus [4]): inactive

CCCCc1nc2c(C)cc(-c3nc4ccccc4n3C)cc2n1Cc1ccc2c(ccn2-c2ccccc2C(=O)O)c1
IC50 [1]: 2.23 nM | Ki [1]: 1.39 nM | Activity (Rattus norvegicus [2]): Dose-dependent effect | Activity (Rattus norvegicus [3]): Active | Activity (Rattus norvegicus [4]): Active
